Measured values published in ChEMBL document CHEMBL6134855, “Peptidomimetics Activating the Proteasome: A New Perspective for Parkinson's Treatment” (J Med Chem, 2025).
Calls of active or inactive are those of the source. The rule behind the calls is not given here. Where a SMILES comes first, the peptide text is derived from it. [ ]: non-standard residue; d: D form. N(4-MeOBn)Gly = COc1ccc(CNCC(=O)O)cc1; NMeY = CN[C@@H](Cc1ccc(O)cc1)C(=O)O; Gly(N-CH2CH2OH) = O=C(O)CNCCO; NMeK = CN[C@@H](CCCCN)C(=O)O; Nlys = NCCCCNCC(=O)O

How the values were obtained:
[1] = target: T1, 20S proteasome (Homo sapiens) (UniProt P49721+P20618+P28074+P28062+P28065+P28072+P25786+P25787+P25788+P25789+P28066+P60900+O14818+Q8TAA3+P40306+A5LHX3+P49720+P28070+Q99436); assay: Activation of human erythrocyte-derived 20S proteasome chymotrypsin-like activity using succinyl-LeuLeuValTyr-AMC as substrate assessed as fold increase in activity incubated for 1 hr by fluorescence based analysis relative to control; conditions: filed as activator
Procedure, shortened: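 h20S proteasome 0.002 mg/mL (2.8 nM) in 50 mM Tris/HCl pH 8.0, 2% DMSO final. Suc-LLVY-AMC 100 μM final. Modulators 1.0–50 μM (TAT/6R constructs 0.5–10 μM). AMC fluorescence ex 380/em 460 nm read every 2 min for 60 min at 37 °C. Activity relative to DMSO-treated latent proteasome (100%); ≥3 replicates.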

[2] = target: T1, 20S proteasome (Homo sapiens); assay: Activation of human erythrocyte-derived 20S proteasome using Dabcyl-EDANS as FRET-type substrate at 1.0 to 50 uM measured every two mins for 60 mins by fluorescence based analysis; format: cell-based; conditions: filed as activator, dose 1-50 µM
Procedure, shortened: (§1)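 Latent human 20S proteasome (0.002 mg/mL, 2.8 nM) in 50 mM Tris/HCl pH 8.0 with 2% DMSO. AMC substrates at 100 μM final (ex 380/em 460 nm); Dabcyl-EDANS at 15 μM final (ex 335/em 493 nm). Modulators at 1.0–50 μM; TAT- or 6R-containing constructs at 0.5–10 μM. Read every 2 min for 60 min at 37 °C. Activity relative to DMSO-treated proteasome (100%). ≥3 independent replicates.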

[3] = target: T1, 20S proteasome (Homo sapiens); assay: Activation of human erythrocyte-derived 20S proteasome chymotrypsin-like activity using Suc-LLVY-AMC as substrate at 1.0 to 50 uM measured every two mins for 60 mins by fluorescence based analysis; conditions: filed as activator, dose 1-50 µM
[4] = target: T1, 20S proteasome (Homo sapiens); assay: Activation of human erythrocyte-derived 20S proteasome caspase-like activity using Z-LLE-AMC as substrate at lower concentration measured every two mins for 60 mins by fluorescence based analysis; conditions: filed as activator; procedure, shortened: as §1
[5] = target: T1, 20S proteasome (Homo sapiens); assay: Activation of human erythrocyte-derived 20S proteasome using Dabcyl-EDANS as FRET-type substrate at lower concentration measured every two mins for 60 mins by fluorescence based analysis; format: cell-based; conditions: filed as activator; procedure, shortened: as §1
[6] = Proteolytic stability of compound in human plasma assessed as protease-mediated degradation by measuring compound remaining at 200 uM incubated for 30 mins by UHPLC analysis; format: ADME, cell-free; conditions: read-out: Stability
Procedure, shortened: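 Compound (200 μM final, dissolved in water) incubated in human serum at 37 °C for 30 min. Samples every 5 min quenched 1:1 with 6% TCA and centrifuged. Supernatant analysed by UHPLC (UV 223 nm) for intact compound; cleavage sites identified by MS.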

[7] = target: T1, 20S proteasome (Homo sapiens); assay: Activation of human erythrocyte-derived 20S proteasome trypsin-like activity using Boc-LRR-AMC as substrate at lower concentration measured every two mins for 60 mins by fluorescence based analysis; conditions: filed as activator; procedure, shortened: as §1
[8] = target: T1, 20S proteasome (Homo sapiens); assay: Activation of human erythrocyte-derived 20S proteasome chymotrypsin-like activity using Suc-LLVY-AMC as substrate at lower concentration measured every two mins for 60 mins by fluorescence based analysis; conditions: filed as activator; procedure, shortened: as §1
[9] = target: T1, 20S proteasome (Homo sapiens); assay: Activation of human erythrocyte-derived 20S proteasome chymotrypsin-like activity using Suc-LLVY-AMC as substrate at higher concentration measured every two mins for 60 mins by fluorescence based analysis; conditions: filed as activator; procedure, shortened: as §1
[10] = target: T1, 20S proteasome (Homo sapiens); assay: Activation of human erythrocyte-derived 20S proteasome chymotrypsin-like activity using Suc-LLVY-AMC as substrate at 1 uM measured every two mins for 60 mins by fluorescence based analysis; conditions: filed as activator; procedure, shortened: as §1
[11] = Permeability of compound in PBS incubated for 22 hrs by PAMPA-BBB assay; format: ADME
Procedure, shortened: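 PAMPA-BBB with a 2% porcine brain lipid membrane. Compounds were diluted from 10 mM aqueous stocks to 500 μM in 0.1 M PBS containing 5% DMSO and incubated 22 h at 37 °C with shaking at 250 rpm. Read-out was fluorescence after reaction with 0.02% fluorescamine (absorbance at 290 nm for propranolol). Pe calculated as linear permeation velocity. Three biological replicates.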

[12] = target: T1, 20S proteasome (Homo sapiens); assay: Activation of human erythrocyte-derived 20S proteasome using Dabcyl-EDANS as FRET-type substrate assessed as fold increase in activity at 1.0 to 50 uM measured every two mins for 60 mins by fluorescence based analysis relative to control; format: cell-based; conditions: filed as activator, dose 1-50 µM; procedure, shortened: as §1
[13] = target: T1, 20S proteasome (Homo sapiens); assay: Activation of human erythrocyte-derived 20S proteasome chymotrypsin-like activity using Suc-LLVY-AMC as substrate assessed as fold increase in activity at 1.0 to 50 uM measured every two mins for 60 mins by fluorescence based analysis relative to control; conditions: filed as activator, dose 1-50 µM; procedure, shortened: as §1

N=C(N)NCCC[C@H](NC(=O)CN)C(=O)N[C@@H](CCCCN)C(=O)N[C@@H](CCCCN)C(=O)N[C@@H](CCCNC(=N)N)C(=O)N[C@@H](CCCNC(=N)N)C(=O)N[C@@H](CCC(N)=O)C(=O)N1Cc2ccccc2CC1C(=O)N1[C@@H](C(=O)N[C@@H](CCCNC(=N)N)C(=O)N2CCC[C@H]2C(=O)N[C@@H](CO)C(=O)O)C[C@@H]2CCCC[C@@H]21 (some centres not stated)
fold change (FC) [1]: 8

NCCCC[C@H](NC(=O)[C@H](CCCCN)NC(=O)[C@@H](N)CCCCN)C(=O)Nc1cc(NC(=O)[C@H](CCCCN)NC(=O)[C@H](CCCCN)NC(=O)[C@@H](N)CCCCN)cc(NC(=O)[C@H](CCCCN)NC(=O)[C@H](CCCCN)NC(=O)[C@@H](N)CCCCN)c1
fold change (FC) [1]: 10

C[C@@H](O)[C@H](NC(=O)[C@H](Cc1ccccc1)NC(=O)[C@H](Cc1ccc(O)cc1)NC(=O)[C@@H](N)CCCCN)C(=O)NCC(=O)N[C@@H](CO)C(=O)N[C@@H](CCCCN)C(=O)N[C@@H](CC(=O)O)C(=O)N[C@@H](Cc1c[nH]c2ccccc12)C(=O)N[C@@H](CCCNC(=N)N)C(=O)N(CCO)CC(=O)N[C@@H](Cc1ccc(O)cc1)C(=O)N[C@@H](Cc1ccc(O)cc1)C(=O)N[C@@H](CO)C(=O)O (H-KYFTGSKDWR[Gly(N-CH2CH2OH)]YYS-OH)
Activity [2]: Active | Activity [3]: Active; Lower Capacity Of Activation Is Observed

COc1ccc(CN(CC(=O)N[C@@H](CCCNC(=N)N)C(=O)N[C@@H](CCCNC(=N)N)C(=O)N[C@@H](Cc2ccc(O)cc2)C(=O)N[C@@H](Cc2ccc(O)cc2)C(=O)N[C@@H](CO)C(=O)O)C(=O)[C@H](CC(=O)O)NC(=O)[C@H](CCCCN)NC(=O)[C@H](CO)NC(=O)CNC(=O)[C@@H](NC(=O)[C@H](Cc2ccccc2)NC(=O)[C@H](Cc2ccc(O)cc2)NC(=O)[C@@H](N)CCCCN)[C@@H](C)O)cc1 (H-KYFTGSKD[N(4-MeOBn)Gly]RRYYS-OH)
Activity [4]: Weak_effect | Activity [5]: Active | remaining at 0.5 h, 200 µM [6]: < 30% | Activity [7]: Weak_effect | Activity [2]: Active | Activity [8]: Active

C[C@@H](O)[C@H](NC(=O)[C@H](Cc1ccccc1)NC(=O)[C@H](Cc1ccc(O)cc1)NC(=O)[C@@H](N)CCCCN)C(=O)NCC(=O)N[C@@H](CO)C(=O)N(CCCCN)CC(=O)N[C@@H](CC(=O)O)C(=O)N[C@@H](Cc1ccc(O)cc1)C(=O)N[C@@H](CCCNC(=N)N)C(=O)N[C@@H](CCCNC(=N)N)C(=O)N[C@@H](Cc1ccc(O)cc1)C(=O)N[C@@H](Cc1ccc(O)cc1)C(=O)N[C@@H](CO)C(=O)O (H-KYFTGS[Nlys]DYRRYYS-OH)
Activity [9]: Active

COc1ccc(CN(CC(=O)N[C@@H](Cc2ccccc2)C(=O)N[C@H](C(=O)NCC(=O)N[C@@H](CO)C(=O)N[C@@H](CCCCN)C(=O)N[C@@H](CC(=O)O)C(=O)N[C@@H](Cc2ccc(O)cc2)C(=O)N[C@@H](CCCNC(=N)N)C(=O)N[C@@H](CCCNC(=N)N)C(=O)N[C@@H](Cc2ccc(O)cc2)C(=O)N[C@@H](Cc2ccc(O)cc2)C(=O)N[C@@H](CO)C(=O)O)[C@@H](C)O)C(=O)[C@@H](N)CCCCN)cc1 (H-K[N(4-MeOBn)Gly]FTGSKDYRRYYS-OH)
Activity [10]: Moderate_effect

COc1ccc(CN(CC(=O)N[C@@H](CCCNC(=N)N)C(=O)N[C@@H](CCCNC(=N)N)C(=O)N[C@@H](Cc2ccc(O)cc2)C(=O)N[C@@H](Cc2ccc(O)cc2)C(=O)N[C@@H](CO)C(=O)O)C(=O)[C@H](CC(=O)O)NC(=O)[C@H](CCCCN)NC(=O)[C@H](CO)NC(=O)CNC(=O)[C@@H](NC(=O)[C@H](Cc2ccccc2)NC(=O)CN(Cc2ccc(OC)cc2)C(=O)[C@@H](N)CCCCN)[C@@H](C)O)cc1 (H-K[N(4-MeOBn)Gly]FTGSKD[N(4-MeOBn)Gly]RRYYS-OH)
Activity [4]: Weak_effect | Activity [5]: Active | Activity [7]: Weak_effect | Activity [2]: Active | Activity [8]: Active

CN[C@@H](CCCCN)C(=O)N(C)[C@@H](Cc1ccc(O)cc1)C(=O)N[C@@H](Cc1ccccc1)C(=O)N[C@H](C(=O)NCC(=O)N[C@@H](CO)C(=O)N[C@@H](CCCCN)C(=O)N[C@@H](CC(=O)O)C(=O)N[C@@H](Cc1c[nH]c2ccccc12)C(=O)N[C@@H](CCCNC(=N)N)C(=O)N[C@@H](CO)C(=O)N[C@@H](Cc1ccc(O)cc1)C(=O)N[C@@H](Cc1ccc(O)cc1)C(=O)N[C@@H](CO)C(=O)O)[C@@H](C)O (H-[NMeK][NMeY]FTGSKDWRSYYS-OH)
Activity [2]: Active

C[C@@H](O)[C@H](NC(=O)[C@H](Cc1ccccc1)NC(=O)[C@H](Cc1ccc(O)cc1)NC(=O)CNCCCCN)C(=O)NCC(=O)N[C@@H](CO)C(=O)N[C@@H](CCCCN)C(=O)N[C@@H](CC(=O)O)C(=O)N[C@@H](Cc1c[nH]c2ccccc12)C(=O)N[C@@H](CCCNC(=N)N)C(=O)N[C@@H](CO)C(=O)N[C@@H](Cc1ccc(O)cc1)C(=O)N[C@@H](Cc1ccc(O)cc1)C(=O)N[C@@H](CO)C(=O)O (H-[Nlys]YFTGSKDWRSYYS-OH)
permeability [11]: Impermeable

C[C@@H](O)[C@H](NC(=O)[C@H](Cc1ccccc1)NC(=O)[C@H](Cc1ccc(O)cc1)NC(=O)CNCCCCN)C(=O)NCC(=O)N[C@@H](CO)C(=O)N[C@@H](CCCCN)C(=O)N[C@@H](CC(=O)O)C(=O)N[C@@H](Cc1c[nH]c2ccccc12)C(=O)N[C@@H](CCCNC(=N)N)C(=O)N(CCO)CC(=O)N[C@@H](Cc1ccc(O)cc1)C(=O)N[C@@H](Cc1ccc(O)cc1)C(=O)N[C@@H](CO)C(=O)O (H-[Nlys]YFTGSKDWR[Gly(N-CH2CH2OH)]YYS-OH)
Activity [2]: Active | Activity [3]: Active; Lower Capacity Of Activation Is Observed

C[C@@H](O)[C@H](NC(=O)[C@H](Cc1ccccc1)NC(=O)[C@H](Cc1ccc(O)cc1)NC(=O)CNCCCCN)C(=O)NCC(=O)N[C@@H](CO)C(=O)N[C@@H](CCCCN)C(=O)N[C@@H](CC(=O)O)C(=O)N[C@@H](Cc1ccc(O)cc1)C(=O)N[C@@H](CCCNC(=N)N)C(=O)N[C@@H](CCCNC(=N)N)C(=O)N[C@@H](Cc1ccc(O)cc1)C(=O)N[C@@H](Cc1ccc(O)cc1)C(=O)N[C@@H](CO)C(=O)O (H-[Nlys]YFTGSKDYRRYYS-OH)
Activity [5]: Active | Activity [2]: Active | Activity [8]: Active

C[C@@H](O)[C@H](NC(=O)[C@H](Cc1ccccc1)NC(=O)[C@H](Cc1ccc(O)cc1)NC(=O)CNCCCCN)C(=O)NCC(=O)N[C@@H](CO)C(=O)N(CCCCN)CC(=O)N[C@@H](CC(=O)O)C(=O)N[C@@H](Cc1ccc(O)cc1)C(=O)N[C@@H](CCCNC(=N)N)C(=O)N[C@@H](CCCNC(=N)N)C(=O)N[C@@H](Cc1ccc(O)cc1)C(=O)N[C@@H](Cc1ccc(O)cc1)C(=O)N[C@@H](CO)C(=O)O (H-[Nlys]YFTGS[Nlys]DYRRYYS-OH)
Activity [9]: Active | Activity [10]: Moderate_effect

H-KYFTGSKDWRSYYS-OH
remaining at 0.5 h, 200 µM [6]: ≤ 10% | fold change (FC) [12]: 12 | fold change (FC) [13]: 8

H-KYFTGSKDYRRYYS-OH
Activity [5]: Active | remaining at 0.5 h, 200 µM [6]: ≤ 10% | Activity [8]: Active
